These results are taken from ChEMBL document CHEMBL4371031, “In Vitro Antiviral Activity of New Oxazoline Derivatives as Potent Poliovirus Inhibitors” (J Med Chem, 2019).

Activity calls are given as the source filed them. The rule behind the calls is not given here. Where only a bound is given, the exact number is not on record here.

Common to all, as to type: functional, organism-based
In assay [1] the test system is Poliovirus 1. Briefly: Antiviral activity against Poliovirus Sabin 1 infected in human HeLa cells assessed as reduction in virus-induced cytopathic effect after 72 hrs by crystal violet staining-based assay. The settings on record: Enterovirus C. Summed up:
(§1)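 HeLa cells grown in MEM-10% FBS, seeded at 2x10^5 cells/mL in MEM-2% FBS and preincubated 24 h at 37°C, 5% CO2. Compound and virus were cross-titrated […] compound in 0.5 log10 steps (7-point curves), with duplicate wells and three replicate tests per virus. After 72 h at 37°C, cells were crystal violet stained and read at 590 nm. EC50 came from a four-parameter fit; if all virus dilutions gave >80% monolayer destruction, the value was […].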

In assay [2] the test system is Poliovirus 2. In words: Antiviral activity against Poliovirus Sabin 2 infected in human HeLa cells assessed as reduction in virus-induced cytopathic effect after 72 hrs by crystal violet staining-based assay. The settings on record: Enterovirus C. In a few lines: as §1
In assay [3] the test system is Poliovirus 1. In words: Antiviral activity against Human poliovirus 1 10688 infected in human HeLa cells assessed as reduction in virus-induced cytopathic effect after 72 hrs by crystal violet staining-based assay. The settings on record: Enterovirus C, 10688, HeLa. In a few lines: as §1
The test system of assay [4] is Poliovirus 1. Briefly: Antiviral activity against Human poliovirus 1 10691 infected in human HeLa cells assessed as reduction in virus-induced cytopathic effect after 72 hrs by crystal violet staining-based assay. The conditions noted are these: Enterovirus C, 10691, HeLa. In a few lines: as §1
Assay [5] relates to Poliovirus 1. Briefly: Antiviral activity against Human poliovirus 1 10693 infected in human HeLa cells assessed as reduction in virus-induced cytopathic effect after 72 hrs by crystal violet staining-based assay. The conditions noted are these: Enterovirus C, 10693, HeLa. In a few lines: as §1
Assay [6] deals with Poliovirus 1. In words: Antiviral activity against Human poliovirus 1 10224 infected in human HeLa cells assessed as reduction in virus-induced cytopathic effect after 72 hrs by crystal violet staining-based assay. The settings on record: Enterovirus C, 10224, HeLa. Summed up: as §1
For assay [7], the system named is Poliovirus 1. In words: Antiviral activity against Human poliovirus 1 10236 infected in human HeLa cells assessed as reduction in virus-induced cytopathic effect after 72 hrs by crystal violet staining-based assay. The conditions noted are these: Enterovirus C, 10236, HeLa. In a few lines:
as §1

Assay [8] concerns Poliovirus 2. Briefly: Antiviral activity against Human poliovirus 2 10221 infected in human HeLa cells assessed as reduction in virus-induced cytopathic effect after 72 hrs by crystal violet staining-based assay. The settings on record: Enterovirus C, 10221, HeLa. In a few lines:
as §1

Assay [9] has as its system Poliovirus 2. Briefly: Antiviral activity against Human poliovirus 2 10226 infected in human HeLa cells assessed as reduction in virus-induced cytopathic effect after 72 hrs by crystal violet staining-based assay. The settings on record: Enterovirus C, 10226, HeLa. Summed up:
as §1

Assay [10] has as its system Poliovirus 2. In words: Antiviral activity against Human poliovirus 2 10227 infected in human HeLa cells assessed as reduction in virus-induced cytopathic effect after 72 hrs by crystal violet staining-based assay. The conditions noted are these: Enterovirus C, 10227, HeLa. Summed up: as §1
The test system of assay [11] is Poliovirus 2. In words: Antiviral activity against Human poliovirus 2 10229 infected in human HeLa cells assessed as reduction in virus-induced cytopathic effect after 72 hrs by crystal violet staining-based assay. The settings on record: Enterovirus C, 10229, HeLa. Summed up:
as §1

The test system of assay [12] is Poliovirus 2. In words: Antiviral activity against Human poliovirus 2 10231 infected in human HeLa cells assessed as reduction in virus-induced cytopathic effect after 72 hrs by crystal violet staining-based assay. The conditions noted are these: Enterovirus C, 10231, HeLa. Summed up: as §1
The subject of assay [13] is Poliovirus 2. Briefly: Antiviral activity against Human poliovirus 2 10232 infected in human HeLa cells assessed as reduction in virus-induced cytopathic effect after 72 hrs by crystal violet staining-based assay. The conditions noted are these: Enterovirus C, 10232, HeLa. Summed up:
as §1

In assay [14] the test system is Poliovirus 2. In words: Antiviral activity against Human poliovirus 2 10233 infected in human HeLa cells assessed as reduction in virus-induced cytopathic effect after 72 hrs by crystal violet staining-based assay. The conditions noted are these: Enterovirus C, 10233, HeLa. Summed up:
as §1

Assay [15] deals with Poliovirus 2. Briefly: Antiviral activity against Human poliovirus 2 10243 infected in human HeLa cells assessed as reduction in virus-induced cytopathic effect after 72 hrs by crystal violet staining-based assay. The settings on record: Enterovirus C, 10243, HeLa. In a few lines:
as §1

Assay [16] relates to Poliovirus 3. In words: Antiviral activity against Human poliovirus 3 10805 infected in human HeLa cells assessed as reduction in virus-induced cytopathic effect after 72 hrs by crystal violet staining-based assay. The settings on record: Enterovirus C, 10805, HeLa. In a few lines:
as §1

Assay [17] deals with Poliovirus 1. Briefly: Antiviral activity against Human poliovirus 1 Brunhilde infected in human HeLa cells assessed as reduction in virus-induced cytopathic effect after 72 hrs by crystal violet staining-based assay. The settings on record: Enterovirus C. In a few lines: as §1
For assay [18], the system named is Poliovirus 1. Briefly: Antiviral activity against Human poliovirus 1 Mahoney infected in human HeLa cells assessed as reduction in virus-induced cytopathic effect after 72 hrs by crystal violet staining-based assay. The settings on record: Enterovirus C. Summed up: as §1
Assay [19] deals with Poliovirus 2. Briefly: Antiviral activity against Human poliovirus 2 MEF-1 infected in human HeLa cells assessed as reduction in virus-induced cytopathic effect after 72 hrs by crystal violet staining-based assay. The conditions noted are these: Enterovirus C, MEF-1, HeLa. In a few lines: as §1
The test system of assay [20] is Poliovirus 2. Briefly: Antiviral activity against Human poliovirus 2 P712 infected in human HeLa cells assessed as reduction in virus-induced cytopathic effect after 72 hrs by crystal violet staining-based assay. The conditions noted are these: Enterovirus C. Summed up:
as §1

Assay [21] concerns Poliovirus 3. Briefly: Antiviral activity against Human poliovirus 3 Saukett infected in human HeLa cells assessed as reduction in virus-induced cytopathic effect after 72 hrs by crystal violet staining-based assay. The settings on record: Enterovirus C. In a few lines:
as §1

Assay [22] deals with Poliovirus 3. In words: Antiviral activity against Human poliovirus 3 Leon infected in human HeLa cells assessed as reduction in virus-induced cytopathic effect after 72 hrs by crystal violet staining-based assay. The conditions noted are these: Enterovirus C. In a few lines: as §1
For assay [23], the system named is Poliovirus 2. In words: Antiviral activity against Poliovirus Sabin 2 infected in human HeLa cells assessed as reduction in virus-induced cytopathic effect at 1 uM treated 1 hr post infection and measured after 12 hrs by luminescence based assay. Summed up:
(§2)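 HeLa monolayers were infected with Sabin 2 at 100 CCID50 for 1 h at 37°C, then washed 3x. Drug was added at 0, 1, 2, 4, 6 or 8 h post-infection and left in place. At 12 h, virus was freeze-thawed 3x and titrated in 0.5 log10 dilutions (16 replicates) on HeLa cells for 5 days. CPE was read by ATP luminescence, titre calculated as CCID50 (Kärber); mean of three independent experiments.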

Assay [24] relates to Poliovirus 2. Briefly: Antiviral activity against Poliovirus Sabin 2 infected in human HeLa cells assessed as reduction in virus-induced cytopathic effect at 1 uM treated 6 hrs post infection and measured after 12 hrs by luminescence based assay. Summed up:
as §2

Assay [25] deals with Poliovirus 2. In words: Antiviral activity against Poliovirus Sabin 2 infected in human HeLa cells assessed as reduction in virus-induced cytopathic effect at 1 uM treated 0 to 8 hrs post infection and measured after 12 hrs by luminescence based assay. In a few lines:
as §2

As to `Cc1ccc(C(=O)CCCCOc2ccc(C3=NCCO3)cc2)s1`, the EC50 in the assay on Poliovirus 1 [1] was 90.8 µM; in the assay on Poliovirus 2 [2] it was 0.187 µM; with Poliovirus 1 [3] it was 0.04 µM; in the assay on Poliovirus 1 [4], 67.5 µM; with Poliovirus 1 [5], 24.2 µM; in the assay on Poliovirus 1 [6], more than 100 µM. Moreover, the 50% effective concentration (EC50) is 2.72 µM with Poliovirus 1 [7]; 0.02 µM with Poliovirus 2 [8]; more than 100 µM in the assay on Poliovirus 2 [9]; 0.03 µM in the assay with Poliovirus 2 [10]; 0.55 µM with Poliovirus 2 [11]; 0.05 µM in the assay on Poliovirus 2 [12]. The EC50 was 0.54 µM in the assay on Poliovirus 2 [13]; 0.45 µM in the assay with Poliovirus 2 [14]; 0.04 µM in the assay with Poliovirus 2 [15]; 0.27 µM in the assay on Poliovirus 3 [16]; 0.99 µM in the assay with Poliovirus 1 [17]; more than 100 µM in the assay with Poliovirus 1 [18]. Also, the EC50 is more than 100 µM with Poliovirus 2 [19], more than 100 µM in the assay with Poliovirus 2 [20], 0.35 µM with Poliovirus 3 [21] and 0.17 µM in the assay with Poliovirus 3 [22]. Also, the result in the assay on Poliovirus 2 [23] and with Poliovirus 2 [24] was inactive.
In the case of `Cc1ccc(C(=O)CCC/C=C/c2ccc(C3=NCCO3)cc2)s1`, the EC50 with Poliovirus 1 [1] was 0.338 µM; in the assay on Poliovirus 2 [2], 0.027 µM; in the assay with Poliovirus 1 [3], 0.04 µM; with Poliovirus 1 [4], 0.98 µM; in the assay on Poliovirus 1 [5], 0.98 µM; in the assay on Poliovirus 1 [6], 1.11 µM. For the same molecule, the EC50 in the assay with Poliovirus 1 [7] was determined as 0.72 µM; in the assay with Poliovirus 2 [8] it was 0.02 µM; in the assay on Poliovirus 2 [9], 0.02 µM; with Poliovirus 2 [10], 0.04 µM; in the assay on Poliovirus 2 [11], 0.51 µM; with Poliovirus 2 [12] it was 0.03 µM. The EC50 in the assay on Poliovirus 2 [13] was 0.023 µM; in the assay on Poliovirus 2 [14] it was 0.19 µM; in the assay on Poliovirus 2 [15], 0.03 µM; in the assay with Poliovirus 3 [16], 0.03 µM; in the assay with Poliovirus 1 [17] it was 0.07 µM; in the assay with Poliovirus 1 [18] it was 0.07 µM. The EC50 in the assay on Poliovirus 2 [19] was 0.03 µM; with Poliovirus 2 [20], 0.24 µM; in the assay on Poliovirus 3 [21], 0.04 µM; in the assay with Poliovirus 3 [22] it was 0.95 µM. Also, the outcome in the assay on Poliovirus 2 [25] was Active.
With `Cc1ccc(C(=O)CCCCSc2ccc(C3=NCCO3)cc2)s1`, the concentration giving a half-maximal response (EC50) is 0.118 µM in the assay with Poliovirus 1 [1]; 0.137 µM in the assay with Poliovirus 2 [2]; 2.8 µM in the assay with Poliovirus 1 [3]; 0.56 µM in the assay on Poliovirus 1 [4]; more than 10 µM in the assay with Poliovirus 1 [5]; more than 10 µM with Poliovirus 1 [6]. The EC50 was found to be 0.72 µM with Poliovirus 1 [7]; 2.37 µM in the assay with Poliovirus 2 [8]; 0.13 µM in the assay with Poliovirus 2 [9]; 4.33 µM in the assay on Poliovirus 2 [10]; 2.77 µM in the assay with Poliovirus 2 [11]; 5.33 µM with Poliovirus 2 [12]. The EC50 in the assay on Poliovirus 2 [13] was 6.33 µM; in the assay with Poliovirus 2 [14] it was 8.47 µM; in the assay on Poliovirus 2 [15], 1.77 µM; with Poliovirus 3 [16], 1.5 µM; in the assay on Poliovirus 1 [17] it was 0.47 µM; with Poliovirus 1 [18], more than 10 µM. Besides, the concentration giving a half-maximal response (EC50) in the assay with Poliovirus 2 [19] is 1.26 µM; with Poliovirus 2 [20], 2.93 µM; in the assay with Poliovirus 3 [21], 1.67 µM; with Poliovirus 3 [22], 1.11 µM. In addition, the outcome in the assay on Poliovirus 2 [23] was inactive. The result in the assay on Poliovirus 2 [24] was Active.
